Values after ≈ are worked out from the molar mass of the structure shown.
What was measured:
THP-1 [1] = assay: Cytotoxicity against human THP1 cells assessed as CCK8 release at 1 uM after 24 hrs by ELISA; format: cell-based; conditions: thp-1, 24 h
Outline: (§1)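 Same THP-1 cytokine-assay cells, with compounds in 0.5% DMSO and LPS stimulation, were scored in parallel for cytotoxicity by CCK-8.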

THP-1 [2] = assay: Antiinflammatory activity in human THP1 cells assessed as inhibition of LPS-induced TNFalpha release at 1 uM after 24 hrs by ELISA; format: functional; conditions: THP-1, 24 h
Outline: (§2)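 THP-1 cells grown in RPMI 1640 with 10% FBS, penicillin and streptomycin, then PMA-differentiated. Compounds in 0.5% DMSO preincubated 30 min at 37 °C before LPS (E. coli 0127:B8) stimulation. TNF-α and IL-6 release measured by kit per the manufacturer (BD Biosciences). Percent inhibition calculated relative to control. Dexamethasone 1 µM as reference.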

THP-1 [3] = assay: Antiinflammatory activity in human THP1 cells assessed as inhibition of LPS-induced IL6 release at 1 uM after 24 hrs by ELISA; format: functional; conditions: THP-1, 24 h; outline: as §2
HCT-116 [4] = assay: Anticancer activity against human HCT116 cells at 500 nM after 48 hrs by propidium iodide fluorescence assay; format: functional
Outline: (§3)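 Propidium iodide DNA-fluorescence assay. Seeding 3000–7500 cells/well, 24 h recovery at 37 °C in 5% CO₂. Compounds in 0.1% DMSO added to triplicate wells at 10 µM. Flavopiridol 700 nM and gemcitabine 500 nM as reference inhibitors. Plates frozen at −80 °C for 24 h, thawed to room temperature, fluorescence read at excitation 530 nm and emission 620 nm. Percent cytotoxicity calculated.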

ACHN [5] = assay: Anticancer activity against human ACHN cells at 500 nM after 48 hrs by propidium iodide fluorescence assay; format: functional; outline: as §3
Calu-1 [6] = assay: Anticancer activity against human Calu1 cells at 500 nM after 48 hrs by propidium iodide fluorescence assay; format: functional; outline: as §3
NCI-H460 [7] = assay: Anticancer activity against human H460 cells at 500 nM after 48 hrs by propidium iodide fluorescence assay; format: functional; outline: as §3
PANC-1 [8] = assay: Anticancer activity against human PANC1 cells at 500 nM after 48 hrs by propidium iodide fluorescence assay; format: functional; outline: as §3
Proteus vulgaris [9] = assay: Antibacterial activity against Proteus vulgaris MTCC 1771 after 24 hrs; format: functional; conditions: MTCC 1771, 24 h
Outline: (§4)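 Agar well diffusion on Mueller Hinton agar seeded with 0.1 mL of a 10⁵ cfu/mL suspension in 0.85% saline. Compounds dissolved in DMSO, final concentrations 25–250 µg/mL, 0.1 mL loaded per 6 mm well. DMSO (1%) control; tetracycline (10 µg/mL) reference. Duplicate plates incubated 24 h at 37 °C. Inhibition zone read in mm. MIC taken as lowest concentration giving complete growth inhibition.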

Aspergillus flavus = assay: Antifungal activity against Aspergillus flavus MTCC 2501 at 100 ug/ml after 48 hrs agar diffusion method; format: functional; conditions: MTCC 2501, 48 h, read-out: IZ
Outline: (§5)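 Fungal spore suspensions in sterile distilled water adjusted to 10⁶ cfu/mL; 0.1 mL spread on Sabouraud dextrose agar. Wells of 6 mm filled with 0.1 mL compound dilution in DMSO. DMSO (1%) control; nystatin (30 µg/mL) reference. Duplicate plates incubated at 28 °C for 48 h. Activity read as inhibition zone diameter in mm.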

Calu-1 [10] = assay: Anticancer activity against human Calu1 cells at 10 uM after 48 hrs by propidium iodide fluorescence assay; format: functional; outline: as §3
Escherichia coli [11] = assay: Antibacterial activity against Escherichia coli MTCC 1650 at 50 ug/ml after 24 hrs agar diffusion method; format: functional; conditions: MTCC 1650, 24 h, read-out: IZ; outline: as §4
Penicillium chrysogenum = assay: Antifungal activity against Penicillium chrysogenum MTCC 1996 at 100 ug/ml after 48 hrs agar diffusion method; format: functional; conditions: MTCC 1996, 48 h, read-out: IZ; outline: as §5
THP-1 [12] = assay: Cytotoxicity against human THP1 cells assessed as CCK8 release at 10 uM after 24 hrs by ELISA; format: cell-based; conditions: thp-1, 24 h; outline: as §1
Bacillus subtilis [13] = assay: Antibacterial activity against Bacillus subtilis MTCC 1789 after 24 hrs; format: functional; conditions: MTCC 1789, 24 h; outline: as §4
NCI-H460 [14] = assay: Anticancer activity against human H460 cells at 10 uM after 48 hrs by propidium iodide fluorescence assay; format: functional; outline: as §3
Staphylococcus aureus [15] = assay: Antibacterial activity against Staphylococcus aureus MTCC 96 at 50 ug/ml after 24 hrs agar diffusion method; format: functional; conditions: MTCC 96, 24 h, read-out: IZ; outline: as §4
THP-1 [16] = assay: Antiinflammatory activity in human THP1 cells assessed as inhibition of LPS-induced IL6 release at 10 uM after 24 hrs by ELISA; format: functional; conditions: THP-1, 24 h; outline: as §2
Klebsiella pneumoniae [17] = assay: Antibacterial activity against Klebsiella pneumoniae NCIM 2957 at 50 ug/ml after 24 hrs agar diffusion method; format: functional; conditions: NCIM 2957, 24 h, read-out: IZ; outline: as §4
Escherichia coli [18] = assay: Antibacterial activity against Escherichia coli MTCC 1650 after 24 hrs; format: functional; conditions: MTCC 1650, 24 h; outline: as §4
Candida albicans = assay: Antifungal activity against Candida albicans MTCC 227 at 100 ug/ml after 48 hrs agar diffusion method; format: functional; conditions: MTCC 227, 48 h, read-out: IZ; outline: as §5
Trichoderma viride = assay: Antifungal activity against Trichoderma viride MTCC 167 at 100 ug/ml after 48 hrs agar diffusion method; format: functional; conditions: MTCC 167, 48 h, read-out: IZ; outline: as §5
HCT-116 [19] = assay: Anticancer activity against human HCT116 cells at 10 uM after 48 hrs by propidium iodide fluorescence assay; format: functional; outline: as §3
Aspergillus niger = assay: Antifungal activity against Aspergillus niger MTCC 1781 at 100 ug/ml after 48 hrs agar diffusion method; format: functional; conditions: MTCC 1781, 48 h, read-out: IZ; outline: as §5
Klebsiella pneumoniae [20] = assay: Antibacterial activity against Klebsiella pneumoniae NCIM 2957 after 24 hrs; format: functional; conditions: NCIM 2957, 24 h; outline: as §4
Staphylococcus aureus [21] = assay: Antibacterial activity against Staphylococcus aureus MTCC 96 after 24 hrs; format: functional; conditions: MTCC 96, 24 h; outline: as §4
PANC-1 [22] = assay: Anticancer activity against human PANC1 cells at 10 uM after 48 hrs by propidium iodide fluorescence assay; format: functional; outline: as §3
ACHN [23] = assay: Anticancer activity against human ACHN cells at 10 uM after 48 hrs by propidium iodide fluorescence assay; format: functional; outline: as §3
THP-1 [24] = assay: Antiinflammatory activity in human THP1 cells assessed as inhibition of LPS-induced TNFalpha release at 10 uM after 24 hrs by ELISA; format: functional; conditions: THP-1, 24 h; outline: as §2
HCT-116 [25] = assay: Anticancer activity against human HCT116 cells at 700 nM after 48 hrs by propidium iodide fluorescence assay; format: functional; outline: as §3
PANC-1 [26] = assay: Anticancer activity against human PANC1 cells at 700 nM after 48 hrs by propidium iodide fluorescence assay; format: functional; outline: as §3
NCI-H460 [27] = assay: Anticancer activity against human H460 cells at 700 nM after 48 hrs by propidium iodide fluorescence assay; format: functional; outline: as §3
ACHN [28] = assay: Anticancer activity against human ACHN cells at 700 nM after 48 hrs by propidium iodide fluorescence assay; format: functional; outline: as §3
Calu-1 [29] = assay: Anticancer activity against human Calu1 cells at 700 nM after 48 hrs by propidium iodide fluorescence assay; format: functional; outline: as §3
Proteus vulgaris [30] = assay: Antibacterial activity against Proteus vulgaris MTCC 1771 at 50 ug/ml after 24 hrs agar diffusion method; format: functional; conditions: MTCC 1771, 24 h, read-out: IZ; outline: as §4
Bacillus subtilis [31] = assay: Antibacterial activity against Bacillus subtilis MTCC 1789 at 50 ug/ml after 24 hrs agar diffusion method; format: functional; conditions: MTCC 1789, 24 h, read-out: IZ; outline: as §4

Row | SMILES | MIC (Proteus vulgaris [9]) [µg/mL] | zone of inhibition at 100 µg/mL (Aspergillus flavus) [mm] | Activity (Calu-1 [10]) [%] | zone of inhibition at 50 µg/mL (Escherichia coli [11]) [mm] | zone of inhibition at 100 µg/mL (Penicillium chrysogenum) [mm] | Activity (THP-1 [12]) [%] | MIC (Bacillus subtilis [13]) [µg/mL] | Activity (NCI-H460 [14]) [%] | zone of inhibition at 50 µg/mL (Staphylococcus aureus [15]) [mm] | inhibition at 10 µM (THP-1 [16]) [%] | zone of inhibition at 50 µg/mL (Klebsiella pneumoniae [17]) [mm] | MIC (Escherichia coli [18]) [µg/mL] | zone of inhibition at 100 µg/mL (Candida albicans) [mm] | zone of inhibition at 100 µg/mL (Trichoderma viride) [mm] | Activity (HCT-116 [19]) [%] | zone of inhibition at 100 µg/mL (Aspergillus niger) [mm] | MIC (Klebsiella pneumoniae [20]) [µg/mL] | MIC (Staphylococcus aureus [21]) [µg/mL] | Activity (PANC-1 [22]) [%] | Activity (ACHN [23]) [%] | also measured
1 | C[C@@H]1C[C@H]2[C@@H]3CCC4=CC(=O)C=C[C@]4(C)[C@@]3(F)[C@@H](O)C[C@]2(C)[C@@]1(O)C(=O)CO [DEXAMETHASONE] | – | – | – | – | – | – | – | – | – | – | – | – | – | – | – | – | – | – | – | – | Activity (THP-1 [1]): 0%; inhibition at 1 µM (THP-1 [2]): 73%; inhibition at 1 µM (THP-1 [3]): 84%
2 | Nc1ccn([C@@H]2O[C@H](CO)[C@@H](O)C2(F)F)c(=O)n1 [GEMCITABINE] | – | – | – | – | – | – | – | – | – | – | – | – | – | – | – | – | – | – | – | – | Activity (HCT-116 [4]): 76%; Activity (ACHN [5]): 70%; Activity (Calu-1 [6]): 70%; Activity (NCI-H460 [7]): 68%; Activity (PANC-1 [8]): 71%
3 | COc1ccc(C(=O)/C=C/C=C(\Cl)c2ccc(OC)cc2)cc1 | 50 (≈ 152 µM) | 14 | 38 | 17 | 15 | 0 | 50 (≈ 152 µM) | 19 | 12 | 11 | 12 | 50 (≈ 152 µM) | 11 | 14 | 16 | 14 | 50 (≈ 152 µM) | 50 (≈ 152 µM) | 16 | 28 | inhibition at 10 µM (THP-1 [24]): 2%
4 | CN1CC[C@H](c2c(O)cc(O)c3c(=O)cc(-c4ccccc4Cl)oc23)[C@H](O)C1 [ALVOCIDIB] | – | – | – | – | – | – | – | – | – | – | – | – | – | – | – | – | – | – | – | – | Activity (HCT-116 [25]): 71%; Activity (PANC-1 [26]): 75%; Activity (NCI-H460 [27]): 84%; Activity (ACHN [28]): 68%; Activity (Calu-1 [29]): 68%
5 | COc1ccc(C(=O)/C=C/C=C(\Cl)c2ccc(Br)cc2)c(OC)c1 | 50 (≈ 123 µM) | 18 | 27 | 13 | 16 | 0 | 50 (≈ 123 µM) | 16 | 12 | 36 | 18 | 50 (≈ 123 µM) | 12 | 16 | 22 | 12 | 50 (≈ 123 µM) | 50 (≈ 123 µM) | 33 | 39 | zone of inhibition at 50 µg/mL (Proteus vulgaris [30]): 10 mm; zone of inhibition at 50 µg/mL (Bacillus subtilis [31]): 16 mm; inhibition at 10 µM (THP-1 [24]): 0%

From ChEMBL document CHEMBL1157556, “Synthesis and biological screening of a combinatorial library of beta-chlorovinyl chalcones as anticancer, anti-inflammatory and antimicrobial agents” (Bioorg Med Chem, 2010)
